L major viab: reduces viability of Leishmania major promastigotes. resazurin fluorescence viability. inhibition, % at 10 µM. actives 9% (n = 200,000). AID 1063; in the data active means inhibition above about 50%;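 further: promastigotes grown with compound for 44 hours at 28 °C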
MT stabilizer: stabilizes microtubules in HeLa cells; actives 0.83% (n = 200,000); % tubulin-high responders, % at 10 µM; HeLa tubulin immunostaining HCS, 24 h; share of cells brighter than vehicle mean+2SD;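 active means plate Z-score above 3 for both tubulin-high and condensed-nucleus cell shares, with cell loss under 80%, at 10 µM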;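 further: anti alpha tubulin signal scored within the nucleus-defined area of each cell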
b-catenin transl: modulators of beta-catenin nuclear translocation. actives 0.3% (n = 190,000). AID 1665. HeLa beta-catenin nuclear translocation, immunofluorescence imaging. nuclear translocation activity, % at 5 µM;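 active means nuclear translocation activity above 50% at 5 µM, with a well cell count of 50 or more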;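 further: per-cell ratio of nuclear to cytoplasmic median beta-catenin stain intensity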
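test system = HeLa cells, endogenous beta-catenin | dosing = single 5 µM dose plus 0.02–20 µM confirmation series | times = compound treatment 24 h, 37°C, 5% CO2 | technique = beta-catenin immunofluorescence imaging with DAPI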
Dynein transport: blocks dynein driven cargo transport along microtubules | 3617.4 mouse cells, GR-EGFP nuclear translocation imaging; test concentration mostly 20 µM; stimulated with dexamethasone, 1 µM; active compounds read low | z-score, hits read low | actives 0.47% (n = 220,000) | AID 1381;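 active means plate z-score of nuclear minus cytoplasmic receptor signal below a set negative limit, without overly bright fluorescence or cell loss, cut at about -3.5 in these data, passing the limit was not always enough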;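 further: z-score of nuclear minus cytoplasmic ring GR-EGFP intensity difference per well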
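Buffer or medium – tet-free medium with charcoal-stripped serum · Signal – automated 10x imaging of fixed Hoechst-stained cells · Also added – dexamethasone agonist, 1.0 µM final, for 30 min · Incubation – induction 48 h, compound 1 h, agonist 30 min · Read-out – GR-EGFP nuclear translocation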
Autophagy HCS: autophagy modulation, high-content screen | MEF GFP-LC3 puncta imaging; test concentration mostly 10 µM | calls only at 10 µM (by protocol) | actives 0.98% (n = 190,000) | AID 463193;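 active means percentage of spot-positive cells more than 3 SD above its plate mean, without a fluorescence outlier flag or 80% toxicity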
CHOP inh: blocks CHOP induction under ER stress | actives 3.8% (n = 220,000) | CHO-K1 CHOP-promoter luciferase, tunicamycin-induced, 15-18 h | inhibition, % at 10 µM;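 active means compounds that reduced the stress-induced luciferase reporter signal by more than about 70% of percent inhibition, limit read from the data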
Hits are given with their value; n = inactive; x = no result shown; + = active, no number. Most compounds without a hit are left out; they make up all but 12% or so of the library.

SMILES	L major viab	MT stabilizer	b-catenin transl	Dynein transport	Autophagy HCS	CHOP inh
COc1ccc(S(=O)(=O)NCc2ccccn2)cc1Cl	n	n	x	n	n	n
O=C1c2ccccc2C(=O)C1c1ccnc2ccccc12	n	n	x	n	n	83
CCOC(=O)C1CCN(CC(=O)Nc2c(C(=O)OC)[nH]c3ccc(Cl)cc23)CC1	n	n	x	n	n	x
CCCOc1ccc(CSC2=NCCN2)cc1[N+](=O)[O-]	57	n	n	n	n	n
C/C(=N\NC(=O)CNC(=O)c1ccc2c(c1)OCO2)c1ccco1	53.0	n	x	n	n	n
Cc1ccc(C(=O)COc2nc(C)nc3ccccc23)cc1	n	n	n	n	n	n
COC(=O)c1cccc(C23CC4(C2)[C@H](CN(Cc2cccnc2)[C@@H]4c2ccccc2)C3c2ccc(C(F)(F)F)cc2)c1 (stereo partly specified)	x	x	n	n	x	n
O=C(COC(=O)Cc1ccccc1F)Nc1cccc(F)c1	n	n	n	n	n	n
CN(C)N1C(N)=C(C#N)C(c2cccnc2)C2=C1CCCC2=O (stereo unspecified)	n	n	n	n	n	n
O=C(COc1nc2ccccc2nc1N1CCOCC1)Nc1ccc(S(=O)(=O)N2CCCC2)cc1	67	n	n	n	n	n
CCOc1ccccc1CN1CCN(Cc2nc3c(s2)CCCC3)CC1CCO (stereo unspecified)	n	n	n	n	n	n
CC(Sc1nnc(C(F)(F)F)n1C)C(=O)Nc1ccc(S(N)(=O)=O)cc1 (stereo unspecified)	x	x	n	n	x	n
C=CCCC(=O)Nc1nc(C)c(-c2csc(Nc3ccccc3OC)n2)s1	70	n	56	n	n	n
O=C(Nc1cc(Br)ccc1O)c1cnn2c(C(F)F)cc(C3CC3)nc12	51.2	n	n	n	n	n
COc1ccc(C)cc1NC(=O)CCC(=O)Nc1ccc2nc(N3CCN(C)CC3)cc(C)c2c1	91	n	x	n	n	n
CCOC(=O)C1=C(N)OC2=C(C(=O)CCC2)C1c1cccnc1 (stereo unspecified)	n	n	x	n	n	n
CCOC(=O)C1CCN(Cc2cnc(Oc3ccc(C(C)(C)C)cc3)s2)CC1	90.8	n	n	n	n	n
C/C(=N/NC(=O)CNC(=O)Cc1ccccc1)c1ccco1	63.2	n	x	n	n	n
CC(C)(C)C(=O)N1CCC(O)(CS(=O)(=O)c2ccc(Cl)c(Cl)c2)CC1	n	n	n	n	n	n
O=C(OC1CCOC1=O)c1cc(-c2cccs2)nc2ccccc12 (stereo unspecified)	n	n	n	n	n	n
Cc1n(C)c2cc(Cl)ccc2[n+]1Cc1ccccc1	n	n	n	n	n	n
Cc1onc(-c2c(F)cccc2Cl)c1C(=O)Nc1nc2c(s1)CCCC2	58	n	n	n	n	84
CC1=NN(c2ccccc2)C(=O)C1C(=O)c1cc([N+](=O)[O-])cc([N+](=O)[O-])c1 (stereo unspecified)	n	n	n	n	n	n
COc1cccc(C(C(=O)NC(C)(C)C)N(C(=O)CCC(=O)Nc2cc(C)on2)C(C)(C)C)c1OC (stereo unspecified)	n	n	n	n	n	n
CCCCCCNS(=O)(=O)c1ccc(Cl)s1	n	n	x	n	n	87
CCC(C)NCC(O)COCc1ccc(Cl)cc1 (stereo unspecified)	59.6	n	x	n	n	n
